Only some compounds are listed: those with a hit (about 2.8% of all), similar ones and a draw of the others.
HTRA1 inhibitor: HTRA1 (human) protease inhibition. recombinant HTRA1, FP-rhodamine activity-based probe, fluorescence polarization. Q92743. AID 504803. inhibition, % at 5.96 µM. hit rate 0.5% among 340,000; in the data active = inhibition above about 36%;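 note: 0% = enzyme with DMSO and 100% = wells lacking enzyme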
Target sequence (Q92743 whole entry, looked up): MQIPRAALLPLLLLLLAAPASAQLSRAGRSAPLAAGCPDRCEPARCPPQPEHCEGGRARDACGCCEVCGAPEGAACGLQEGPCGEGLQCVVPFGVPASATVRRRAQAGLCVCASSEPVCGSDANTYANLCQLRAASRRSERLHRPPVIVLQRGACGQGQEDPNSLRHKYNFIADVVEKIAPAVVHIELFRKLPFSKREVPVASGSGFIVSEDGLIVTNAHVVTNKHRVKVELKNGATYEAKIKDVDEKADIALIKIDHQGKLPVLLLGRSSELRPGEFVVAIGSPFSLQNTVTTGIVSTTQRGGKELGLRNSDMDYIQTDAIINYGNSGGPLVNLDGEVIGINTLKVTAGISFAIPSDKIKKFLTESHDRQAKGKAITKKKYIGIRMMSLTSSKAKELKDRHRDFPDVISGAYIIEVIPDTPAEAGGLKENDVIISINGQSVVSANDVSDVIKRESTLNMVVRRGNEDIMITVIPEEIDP
PAFAH1B2 FP inh: inhibitors of human PAFAH1B2; recombinant PAFAH1B2, FP-rhodamine activity probe, fluorescence polarization; inhibition, % at 3.39 µM; hit rate 1.2% among 340,000;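 active = inhibition above the mean of all tested compounds plus 3 SD, cut at about 24% in these data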;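 note: 0% = enzyme with DMSO and 100% = wells lacking PAFAH1B2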
PAFAH2 FP inh: inhibitors of human PAFAH2. Q99487. recombinant PAFAH2, FP-rhodamine activity probe, fluorescence polarization. inhibition, % at 3.39 µM. hit rate 0.99% among 340,000. AID 492956;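 active = inhibition above the mean over all tested compounds plus 3 SD, cut at about 30% in these data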;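 note: inhibitors block probe labeling of enzyme so polarization drops; 0% = enzyme with DMSO and 100% = wells lacking PAFAH2 protein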
pPAFAH FP inh: inhibitors of human plasma PAF acetylhydrolase (pPAFAH); inhibition, % at 3.39 µM; recombinant pPAFAH, FP-rhodamine probe fluorescence polarization; hit rate 1.5% among 330,000;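 active = inhibition above the mean inhibition across the screen plus 3 SD, cut at about 25% in these data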;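 note: inhibitors block binding of the rhodamine activity-based probe so polarization drops; 0% = enzyme with DMSO and 100% = wells lacking pPAFAH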
PAFAH1B3 inh: inhibitors of human PAFAH1B3 | hit rate 0.28% among 340,000 | Q15102 | inhibition, % at 3.39 µM | AID 492972 | recombinant PAFAH1B3, FP-rhodamine probe, fluorescence polarization;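 active = inhibition above the screen-wide average of all tested compounds plus 3 SD, cut at about 25% in these data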;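 note: 0% = enzyme with DMSO only and 100% = wells lacking PAFAH1B3 protein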
Target sequence (Q15102 whole entry, looked up): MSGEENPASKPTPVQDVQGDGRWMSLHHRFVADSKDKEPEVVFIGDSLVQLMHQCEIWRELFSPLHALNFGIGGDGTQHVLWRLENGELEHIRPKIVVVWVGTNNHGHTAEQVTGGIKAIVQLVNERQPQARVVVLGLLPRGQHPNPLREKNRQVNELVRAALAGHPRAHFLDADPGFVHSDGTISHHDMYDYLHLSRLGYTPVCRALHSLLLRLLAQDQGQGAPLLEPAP
mABHD4 FP: inhibitors of mouse ABHD4. Q8VD66. purified mABHD4, FP-Rh probe fluorescence polarization. inhibition, % at 8.92 µM. hit rate 0.54% among 370,000. AID 720543;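 active = inhibition exceeding the mean over every tested compound plus 3 SD, cut at about 30% in these data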;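 note: 0% = plate median of compound wells and 100% = S159A mutant with DMSO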
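Test system: mouse ABHD4 enzyme, wild type. Reagent: FP-Rh fluorescent activity-based probe, added after compound pre-incubation. Timing: pre-incubation 45 min, probe exposure 60 min, at 25 °C. Technique: FP readout, ex 525 nm / em 598 nm. Benchmarks: high control S159A mutant with DMSO, low control median of compound wells.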
PAFAH2 confirm: PAFAH2 (human) inhibition, confirmed; hit rate 65% among 2,300; AID 493030; inhibition, % at 3.39 µM; recombinant PAFAH2, FP-rhodamine activity probe, fluorescence polarization; shares compounds with PAFAH2 FP inh;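 active = mean inhibition over three repeats above a set limit taken from the earlier primary screen, cut at about 30% in these data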;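 note: inhibitor blocks binding of rhodamine activity probe so polarization falls; 0% = enzyme with DMSO and 100% = wells lacking PAFAH2 protein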
* marks the source's active call; other numbers are inactive results.

What do the screens show for `O=C(COC(=O)c1ccccc1C(=O)N1CCN(c2ccccc2)CC1)Nc1ccccc1`?
HTRA1 inhibitor: 0.2; PAFAH1B2 FP inh: 5.0; PAFAH2 FP inh: 62.7*; pPAFAH FP inh: 4.8; PAFAH1B3 inh: 11.2; mABHD4 FP: 9.8; PAFAH2 confirm: 60.0*

Results for Cc1ccc(C(=O)OCC(=O)c2ccc(Cl)s2)s1 ?
HTRA1 inhibitor: -7.5; PAFAH1B2 FP inh: 2.3; PAFAH2 FP inh: 74.0*; pPAFAH FP inh: 15.7; PAFAH1B3 inh: 0.8; mABHD4 FP: 6.6; PAFAH2 confirm: 65.9*

What do the screens show for `CCCCOC(=O)n1c(=O)oc2ccc(S(=O)(=O)N3CCCCC3)cc21`?
HTRA1 inhibitor: 2.2; PAFAH1B2 FP inh: 8.0; PAFAH2 FP inh: 65.7*; pPAFAH FP inh: 12.1; PAFAH1B3 inh: 8.1; mABHD4 FP: 20.5; PAFAH2 confirm: 61.3*

Results for COc1ccc(C(=O)OCn2nnc3ccccc3c2=O)cc1OC ?
HTRA1 inhibitor: -0.2; PAFAH1B2 FP inh: -5.2; PAFAH2 FP inh: 36.4*; pPAFAH FP inh: 2.9; PAFAH1B3 inh: 4.8; mABHD4 FP: -8.8; PAFAH2 confirm: 45.9*

How did CC(C)=CC(=O)OCC(=O)Nc1ccc(Cl)cc1 do in these assays?
HTRA1 inhibitor: -5.0; PAFAH1B2 FP inh: 2.8; PAFAH2 FP inh: 80.1*; pPAFAH FP inh: 13.4; PAFAH1B3 inh: 3.7; mABHD4 FP: -1.4; PAFAH2 confirm: 77.8*

How did COC(=O)c1ccc2c(c1)NC(=O)c1ccccc1S2 do in these assays?
HTRA1 inhibitor: -4.0; PAFAH1B2 FP inh: 5.2; PAFAH2 FP inh: -1.5; pPAFAH FP inh: 5.8; PAFAH1B3 inh: 5.2; mABHD4 FP: -5.5

How did COC(=O)[C@]12C[C@H](CC(=O)N3CCSCC3)C(=O)N(Cc3ccco3)C1=C[C@H](C1CCCC1)O[C@@H]2C do in these assays?
mABHD4 FP: 5.3

How did Cc1occc1C(=O)NNS(=O)(=O)c1ccc(Cl)cc1 do in these assays?
HTRA1 inhibitor: 3.1; PAFAH1B2 FP inh: 19.4; PAFAH2 FP inh: 3.0; pPAFAH FP inh: 6.1; PAFAH1B3 inh: 5.2; mABHD4 FP: -7.1

Results for Cc1ccsc1C(=O)OCC(=O)Nc1cccc(S(=O)(=O)NC2=NCCCCC2)c1 ?
HTRA1 inhibitor: -7.0; PAFAH1B2 FP inh: 4.7; PAFAH2 FP inh: 45.6*; pPAFAH FP inh: 3.1; PAFAH1B3 inh: 3.6; mABHD4 FP: -2.6; PAFAH2 confirm: 32.6*

What do the screens show for `C=CCN1[C@H](C#N)[C@@H](c2ccc(C#Cc3ccccc3OC)cc2)[C@H]1CO`?
mABHD4 FP: 9.1

What do the screens show for `COc1ccc(/C=C/C(=O)NC2=NCCS2)c(OC)c1`?
mABHD4 FP: 0.4

What do the screens show for `Cc1cccc(NC(=O)COC(=O)c2cc(C)oc2C)c1`?
HTRA1 inhibitor: -12.9; PAFAH1B2 FP inh: -1.4; PAFAH2 FP inh: 74.7*; pPAFAH FP inh: -2.0; PAFAH1B3 inh: 0.8; mABHD4 FP: -1.7; PAFAH2 confirm: 78.8*

Results for CC1CC(NC(=O)CC#N)CC(C)(C)C1 (stereo unspecified) ?
HTRA1 inhibitor: 1.9; PAFAH1B2 FP inh: 4.0; PAFAH2 FP inh: -0.8; pPAFAH FP inh: 1.6; PAFAH1B3 inh: -5.6; mABHD4 FP: 1.1

How did NC(=O)Nc1ccc(C(=O)OCC(=O)NC2CCCCC2)cc1 do in these assays?
HTRA1 inhibitor: 0.8; PAFAH1B2 FP inh: -0.1; PAFAH2 FP inh: 81.2*; pPAFAH FP inh: 4.1; PAFAH1B3 inh: 9.0; mABHD4 FP: -0.3; PAFAH2 confirm: 80.2*

Results for C=CCNC(=O)c1onc(CSc2ccccc2CC)c1C(=O)O ?
HTRA1 inhibitor: -6.5; PAFAH1B2 FP inh: 11.3; PAFAH2 FP inh: 48.7*; pPAFAH FP inh: 3.0; PAFAH1B3 inh: 3.3; mABHD4 FP: -11.4; PAFAH2 confirm: 36.4*

Results for N=C1S/C(=C\c2ccc(-c3cccc(Cl)c3)o2)C(=O)N1c1nccs1 ?
HTRA1 inhibitor: 25.3; PAFAH1B2 FP inh: 7.8; PAFAH2 FP inh: 45.4*; pPAFAH FP inh: 15.9; PAFAH1B3 inh: 10.5; mABHD4 FP: 8.7; PAFAH2 confirm: 23.3

Results for COC(=O)[C@]12C[C@H](CC(=O)NCc3ccccc3)C(=O)N(CCc3ccc(OC)c(OC)c3)C1=C[C@H](COCc1ccccc1)O[C@@H]2C ?
mABHD4 FP: -1.3

Results for C=CCNC(=O)c1onc(CSc2cc(C)cc(C)c2)c1C(=O)O ?
HTRA1 inhibitor: -5.8; PAFAH1B2 FP inh: 6.4; PAFAH2 FP inh: 37.8*; pPAFAH FP inh: 0.1; PAFAH1B3 inh: 4.5; mABHD4 FP: -4.3; PAFAH2 confirm: 23.4

What do the screens show for `COc1ccc([N+](=O)[O-])cc1NC(=O)COC(=O)C1CC1`?
HTRA1 inhibitor: -3.7; PAFAH1B2 FP inh: 3.2; PAFAH2 FP inh: 49.0*; pPAFAH FP inh: -0.3; PAFAH1B3 inh: 9.2; mABHD4 FP: -5.0; PAFAH2 confirm: -1.4

What do the screens show for `CCc1ccc(NC(=O)CSc2nc3ccccc3c(=O)n2CCCC(=O)NCCCN2CCOCC2)cc1`?
HTRA1 inhibitor: -4.4; PAFAH1B2 FP inh: 3.0; PAFAH2 FP inh: 196.1*; pPAFAH FP inh: 2.7; PAFAH1B3 inh: 5.9; mABHD4 FP: -4.5; PAFAH2 confirm: 1.9

Results for S=C(Nc1ccccc1)Nc1ccccn1 ?
HTRA1 inhibitor: 0.0; mABHD4 FP: -3.1

What do the screens show for `COc1ccc(-c2cc3cc(C(=O)O)ccn3c2C(=O)c2ccccc2)cc1`?
HTRA1 inhibitor: -18.2; PAFAH1B2 FP inh: 13.4; PAFAH2 FP inh: 3.5; pPAFAH FP inh: 10.0; PAFAH1B3 inh: 2.2; mABHD4 FP: -16.0

Results for CN1C2CCC1CC(NC(=O)c1cccc(C(F)(F)F)c1)C2 (stereo unspecified) ?
HTRA1 inhibitor: -1.8; PAFAH1B2 FP inh: 20.9; PAFAH2 FP inh: 32.0*; pPAFAH FP inh: 4.5; PAFAH1B3 inh: 18.2; mABHD4 FP: 4.7; PAFAH2 confirm: -2.1

How did CC1CCCC(C)N1C(=O)COC(=O)c1ccco1 (stereo unspecified) do in these assays?
HTRA1 inhibitor: 4.5; PAFAH1B2 FP inh: 5.7; PAFAH2 FP inh: 31.1*; pPAFAH FP inh: -3.0; PAFAH1B3 inh: 10.9; mABHD4 FP: -3.3; PAFAH2 confirm: 4.0

How did O=[N+]([O-])c1ccc(NN=Cc2cccc3ccccc23)cc1 do in these assays?
HTRA1 inhibitor: -0.1; PAFAH1B2 FP inh: 2.8; PAFAH2 FP inh: 7.0; PAFAH1B3 inh: 2.5; mABHD4 FP: 2.1

What do the screens show for `CCOc1ccc(C(=O)Nc2ccc(N3CCN(C(C)=O)CC3)cc2)cc1[N+](=O)[O-]`?
HTRA1 inhibitor: 6.8; PAFAH1B2 FP inh: -0.5; PAFAH2 FP inh: 6.3; pPAFAH FP inh: 10.9; PAFAH1B3 inh: 10.8; mABHD4 FP: 6.2

How did Cc1c(C(=O)OCC(=O)NC(=O)NC2CCCCC2)cccc1[N+](=O)[O-] do in these assays?
HTRA1 inhibitor: -1.1; PAFAH1B2 FP inh: 6.6; PAFAH2 FP inh: 2.6; pPAFAH FP inh: 3.3; PAFAH1B3 inh: 1.8; mABHD4 FP: 7.5

What do the screens show for `CCCC[C@H]1C2CC(OC(=O)NCCCC(=O)OCC)C(C2)[C@H]2CCCCN21` (stereo partly specified)?
mABHD4 FP: -4.1

How did N=c1c2c(-c3ccccc3)c(-c3ccccc3)n(CCc3ccccc3)c2ncn1C1CCC(O)CC1 (stereo unspecified) do in these assays?
mABHD4 FP: 6.8
